Assay [1] is described as follows: inhibitors of TNFa-induced NFkB p65 translocation, primary screen, imaging, HUVEC, MLSMR starter and 10KST1 sets (AID 438;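 active = inhibition above 20% together with a positive visual image hit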;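 note: compound added about 3h40 before a 20 min TNFalpha stimulation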;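 for inhibition: signal is the nuclear over cytoplasmic p65 intensity ratio per well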). The following applies: HUVEC TNFa-induced p65 nuclear translocation; cell count: measured here: nuclei count (cytotoxicity indicator), at 2.08 µM; inhibition: at 2 µM, stronger effect = higher value, 0% TNFa-plus-vehicle, 100% no-TNFa wells.
A short description of assay [2]: endothelial E-selectin expression blockers – imaging, HUVEC, immunofluorescence, MLSMR starter and 10KST1 sets, primary screen (AID 487;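 active = visually confirmed hit in the image check and inhibition above 20%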;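 for inhibition: signal is fraction of cell area covered by stained E-selectin grains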;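 for nuclei count: 100% = median nuclei count of all wells on the same plate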). Particulars: HUVEC TNFalpha-induced E-selectin immunofluorescence imaging, at 2 µM; inhibition: stronger effect = higher value; nuclei count: measured here: cell number, toxicity.
The nature of assay [3]: Primary imaging screen for DUSP6 inhibitors that restore phospho-Erk in transfected HeLa cells, chemical complementation (AID 609;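 active = compounds giving at least 50% inhibition in the cell-based MKP-3 phosphatase rescue imaging test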;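 for inhibition: phospho-Erk level distribution per well compared with pooled transfected vehicle control wells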). The following applies: HeLa MKP-3 transfected, phospho-Erk imaging KS statistic, at 10 µM, cells stimulated with TPA for 15 min.
Assay [4] addresses Dual specificity protein phosphatase 6 (Homo sapiens) (UniProt Q16828). The description is as above. Particulars: HeLa MKP-3 transfected, phospho-Erk imaging KS statistic; at 10 µM; stronger effect = higher value; cells stimulated with TPA for 15 min.
The target of assay [5] is Voltage-gated potassium channel subunit beta-2 (Rattus norvegicus) (UniProt P62483). The assay is described as follows: inhibitors of rat Kvbeta2 reductase activity – biochemical, NADPH fluorescence, primary screen (AID 622;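 active = fluorescence slope higher than the sample average by over 3 SD, cut at about -0.22 in these data, passing the limit was not always enough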;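 note: slope of raw intensity against log time taken from 70 to 1610 s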). Particulars: recombinant KvBeta, 4-cyanobenzaldehyde reduction, at 10 µM, stronger effect = higher value.
Assay [6] has the same target. The assay is described as follows: enhancers of rat Kvbeta2 NADPH turnover – biochemical, NADPH fluorescence, primary screen (AID 623).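 Note: fluorescence intensity change per second fitted from 20 to 320 s.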 The following applies: Recombinant KvBeta, NADPH fluorescence decrease slope, 10 min; at 10 µM; stronger effect = lower value.
The target of assay [7] is Alpha-2C adrenergic receptor (Homo sapiens) (UniProt P18825). The assay is described as follows: compounds altering alpha2C-coupled GIRK flux – cell-based, HEK293 alpha2C/GIRK1/2, thallium flux, primary screen (AID 624;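 active = fluorescence slope after compound addition differing from the mean of all screened samples at 99.7% confidence, in either direction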;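 note: slope of fluorescence ratio to pre-addition baseline per second over 15 to 24 s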). The following applies: thallium flux BTC fluorescence, at 10 µM, actives lie on both sides.
Assay [8] can be described thus: inhibitors of larval lipid processing in zebrafish, primary screen, whole organism, PED6 fluorescence, gall bladder and intestine (AID 686;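 active = a full or partial loss of lipid-probe fluorescence in the fish gall bladder, intestine or both, judged by eye; inactive = no fluorescence loss, or compound toxic to the fish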;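 note: larvae 5 to 7 days old with five fish per well; signal comes from phospholipase A2 cleavage of quenched PED6 carried via bile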). The following applies: Zebrafish larvae PED6 lipid processing, fluorescence scoring; screened at 20 µM (by protocol). The procedure, abridged: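 system = live zebrafish larvae aged 5-7 days, whole organism | probe or stimulus = ingested quenched lipid PED6 at 100 nM | doses = 20 µM single dose | timing = overnight exposure | detection = fluorescence microscopy with visual scoring of gall bladder and intestine | read-out = visual per-well fluorescence inhibition score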

Assay [9] in a line: loss of swimming-algae plug formation – whole organism, Chlamydomonas reinhardtii, WT vs cilia-less mutant, absorbance, 96-well, primary screen (AID 463189;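 active = inhibition at or above 50% relative to wild type and mutant plate controls; inactive = inhibition below 50%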;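 note: 0% = wild type cc124 cells in DMSO and 100% = ciliumless bld1 mutant cells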). Particulars: Chlamydomonas reinhardtii gravitaxis, OD600 absorbance, 2 days; at 10 µM; stronger effect = higher value.
[10] abbreviates: measured here: cell density z-score.
Where [11] appears, read: measured here: nuclear c-Myc green intensity z-score.
The mark [12] stands for this setting: measured here: nuclear pErk red intensity z-score, stronger effect = higher value.

Broadly, the inhibition is the relative decrease from the control value, in per cent.

Structures are written as SMILES. Calls of active or inactive are those of the source.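 Rule for the calls, unless noted: active = NADPH fluorescence slope more negative than the mean of all samples by about 3 SD, 99.7% confidence; inactive = the rest.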

Sequence of Voltage-gated potassium channel subunit beta-2 (Rattus norvegicus) (P62483 whole entry, looked up): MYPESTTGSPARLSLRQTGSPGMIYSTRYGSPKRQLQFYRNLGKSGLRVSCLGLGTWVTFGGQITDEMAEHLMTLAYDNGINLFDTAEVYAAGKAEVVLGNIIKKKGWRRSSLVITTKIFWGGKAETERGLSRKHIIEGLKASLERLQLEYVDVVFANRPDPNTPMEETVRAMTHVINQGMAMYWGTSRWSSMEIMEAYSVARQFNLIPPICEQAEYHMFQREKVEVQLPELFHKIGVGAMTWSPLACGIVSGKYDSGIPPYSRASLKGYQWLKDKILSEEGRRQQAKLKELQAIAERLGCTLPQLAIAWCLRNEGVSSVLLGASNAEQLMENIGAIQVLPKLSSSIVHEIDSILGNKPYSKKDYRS
Sequence of Alpha-2C adrenergic receptor (Homo sapiens) (P18825 whole entry, looked up): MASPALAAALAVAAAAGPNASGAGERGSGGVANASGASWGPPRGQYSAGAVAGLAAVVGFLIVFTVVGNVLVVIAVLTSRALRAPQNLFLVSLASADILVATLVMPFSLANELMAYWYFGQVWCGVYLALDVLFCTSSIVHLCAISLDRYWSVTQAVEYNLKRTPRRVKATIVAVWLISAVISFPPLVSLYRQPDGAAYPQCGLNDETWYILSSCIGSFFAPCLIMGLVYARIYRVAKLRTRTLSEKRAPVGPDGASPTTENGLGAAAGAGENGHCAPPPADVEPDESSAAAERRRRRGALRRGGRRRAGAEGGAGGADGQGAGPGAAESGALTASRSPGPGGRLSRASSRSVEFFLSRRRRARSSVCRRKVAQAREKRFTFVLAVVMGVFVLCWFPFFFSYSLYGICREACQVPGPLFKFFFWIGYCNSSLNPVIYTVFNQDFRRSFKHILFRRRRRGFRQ
Sequence of Dual specificity protein phosphatase 6 (Homo sapiens) (Q16828 whole entry, looked up): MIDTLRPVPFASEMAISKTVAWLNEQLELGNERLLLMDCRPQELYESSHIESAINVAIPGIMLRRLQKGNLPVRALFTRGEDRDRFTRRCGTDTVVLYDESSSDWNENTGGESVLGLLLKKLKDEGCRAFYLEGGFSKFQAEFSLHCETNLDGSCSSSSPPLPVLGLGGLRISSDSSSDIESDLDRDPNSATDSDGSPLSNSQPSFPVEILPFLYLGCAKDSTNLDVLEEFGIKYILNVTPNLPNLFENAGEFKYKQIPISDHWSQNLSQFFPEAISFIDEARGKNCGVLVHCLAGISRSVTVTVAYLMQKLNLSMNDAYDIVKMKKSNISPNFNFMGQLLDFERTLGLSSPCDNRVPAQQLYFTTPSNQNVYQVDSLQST

On to `COC(=O)c1c(NC(=O)c2nn(C)cc2Cl)sc2c1CCCC2`, for which, in [1], the cell count turned out to be 650. For the same compound, the inhibition is 4.5% (inactive) in assay [1], -19.9% (inactive) in [2], 2.46% (inactive) in assay [4] and 23.3% (inactive) in assay [9]. The nuclei count in assay [2] was 179%. The z-score in assay [3] (setting [10]) was -0.637; in assay [3] (setting [11]) it was -1.15; in assay [3] (setting [12]), 1.29. For the same compound, the fluorescence slope in assay [5] is -0.389 (inactive). For the same compound, in assay [6], the NADPH fluorescence slope is -3.5e-05 (inactive). Moreover, the slope in assay [7] is 0.00842 (inactive). Moreover, the compound was called inactive in assay [8].
On to `Cc1cc(C)n(Cc2ccc(C(=O)NCCC3=CCCCC3)o2)n1`, for which the cell count in assay [1] came to 333. Further, the inhibition in assay [1] is -8% (inactive); in assay [2] it was -28.7% (inactive); in assay [4], 8.76% (inactive); in assay [9] it was 16.8% (inactive). The compound further yielded a nuclei count in assay [2] of 119%. For the same compound, the z-score in [3] (setting [10]) was 0.702; in assay [3] (setting [11]) it was 0.069; in [3] (setting [12]), -0.61. Moreover, the fluorescence slope in [5] was -0.456 (inactive). Moreover, the NADPH fluorescence slope in assay [6] was -0.000101 (inactive). In addition, the slope in assay [7] was 0.00523 (inactive). Besides, in assay [8], the call was inactive.
In the case of `CC(C)CC(=O)Nc1ccccc1N1CCCC1`, the cell count in assay [1] was determined as 269. Also, the inhibition is 3.1% (inactive) in assay [1], -24.3% (inactive) in assay [2], 9.39% (inactive) in assay [4] and -8.2% (inactive) in assay [9]. Moreover, the nuclei count in assay [2] was determined as 101%. The values for the z-score in assay [3] (setting [10]), in assay [3] (setting [11]) and in assay [3] (setting [12]) were -0.814, 0.661 and -0.804, respectively. In [5], the fluorescence slope is -0.396 (inactive). In addition, in [6], the NADPH fluorescence slope is -1.2e-05 (inactive). For the same compound, the slope in assay [7] was 0.0054 (inactive). In addition, the call in assay [8] was inactive.
In the case of `CNC(=O)c1cc2ccccc2o1`, in assay [1], the cell count worked out at 323. Moreover, the inhibition is -23.3% (inactive) in assay [1], -72.9% (inactive) in [2], -5.26% (inactive) in assay [4] and 32% (inactive) in assay [9]. In assay [2], this compound displayed a nuclei count of 132%. The z-score was -1.3 in [3] (setting [10]), -0.443 in assay [3] (setting [11]) and -1.56 in assay [3] (setting [12]). In addition, the fluorescence slope in assay [5] is -0.428 (inactive). Also, the NADPH fluorescence slope in [6] was -4.2e-05 (inactive). The slope in assay [7] is 0.00621 (inactive). Besides, in assay [8], the result was inactive.
As to `CCOC(=O)C1CCCN(c2nc3ccccc3nc2C(C#N)C(=O)OCCOC)C1` (configuration not stated), the cell count in assay [1] came to 542. Also, the inhibition was -14.7% (inactive) in assay [1], -102% (inactive) in assay [2], 4.72% (inactive) in assay [4] and 6.3% (inactive) in assay [9]. The compound further gave a nuclei count in assay [2] of 160%. For the same compound, the z-score is 0.574 in [3] (setting [10]), 2.29 in [3] (setting [11]) and -0.983 in assay [3] (setting [12]). For the same compound, the fluorescence slope in assay [5] is -0.48 (inactive). Further, the NADPH fluorescence slope in assay [6] was -4.8e-05 (inactive). In addition, the slope in [7] was 0.0042 (inactive). Moreover, in assay [8], the outcome is “active; weak signal in gallbladder and intestine”.
In the case of `COc1ccc(OC)c2c1CCC2=O`, in [1], the cell count turned out to be 434. Besides, the inhibition in [1] is -0.5% (inactive); in [2], 3.9% (inactive); in [4] it was -1.12% (inactive); in assay [9], 9.78% (inactive). In [2], this compound registered a nuclei count of 102%. Further, the values for the z-score in assay [3] (setting [10]), in assay [3] (setting [11]) and in assay [3] (setting [12]) were -0.357, -1.08 and -0.0279, respectively. In addition, the fluorescence slope in [5] was -0.0756 (inactive). The NADPH fluorescence slope in [6] is 8.5e-06 (inactive). Moreover, in assay [7], the slope is 0.00599 (inactive). Moreover, the outcome in [8] was inactive.
Consider `Cc1nc2c(c(=O)n1CC1CCCO1)c1nc3ccccc3nc1n2CCC(C)C` (configuration not stated), for which, in assay [1], the cell count stood at 327. For the same compound, the inhibition is -4.1% (inactive) in assay [1], -30.1% (inactive) in [2], -0.584% (inactive) in [4] and 24.8% (inactive) in assay [9]. The same compound yielded a nuclei count in assay [2] of 177%. The figures for the z-score in assay [3] (setting [10]), in assay [3] (setting [11]) and in assay [3] (setting [12]) were 1.21, -0.55 and 1.04, respectively. The fluorescence slope in assay [5] is -0.381 (inactive). Further, the NADPH fluorescence slope in assay [6] is -0.000104 (inactive). The slope in assay [7] is 0.00821 (inactive). In addition, the outcome in assay [8] was inactive.
Consider `CC(C)Cn1cnc2c(c1=O)c1nc3ccccc3nc1n2Cc1ccc2c(c1)OCO2`, for which, in [1], the cell count came to 361. Moreover, the inhibition in assay [1] was -3.7% (inactive); in assay [2], -15.2% (inactive); in assay [4] it was 9.42% (inactive); in assay [9], 1.23% (inactive). The nuclei count in [2] was 149%. In addition, the figures for the z-score in assay [3] (setting [10]), in assay [3] (setting [11]) and in assay [3] (setting [12]) were 0.279, -0.729 and -0.248, respectively. In addition, the fluorescence slope in [5] was -0.393 (inactive). Besides, in [6], the NADPH fluorescence slope was -0.000121 (inactive). For the same compound, the slope in assay [7] was 0.00801 (inactive). The call in assay [8] was inactive.
Regarding `COc1cc(-c2cc(C(F)(F)F)n3ncc(C(=O)O)c3n2)cc(OC)c1OC`, the cell count in [1] was 479. Further, the inhibition in assay [1] was -8.4% (inactive); in assay [2] it was -63% (inactive); in [4], 11.3% (inactive); in [9] it was -8.65% (inactive). This compound returned a nuclei count in assay [2] of 123%. In addition, the z-score in assay [3] (setting [10]) is 0.0221; in [3] (setting [11]) it was -0.381; in assay [3] (setting [12]), 0.038. The fluorescence slope in assay [5] was -0.439 (inactive). In assay [6], the NADPH fluorescence slope is -0.000193 (inactive). Further, the slope in assay [7] was 0.00431 (inactive). In assay [8], the call was inactive.

Values taken from PubChem BioAssay.
